Bioassay records: PubChem BioAssay, several laboratories
An excerpt weighted towards active compounds, which were near 2.6% of everything screened.
Rad51 HR inh: human RAD51 strand exchange inhibitors, primary screen, biochemical, fluorescence. 200,000 tested, 0.085% active. hRad51 DNA strand exchange, fluorescence dequenching. AID 1385, 2008. inhibition, % at 10 µM. DNA repair protein RAD51 homolog 1 (Homo sapiens), Q06609;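 active = inhibition above 40% at the single screening dose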
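Material: human Rad51–ssDNA filaments; Probe or stimulus: labelled 47-mer dsDNA for strand exchange; Doses: single 10 µM dose; Incubation: 37 °C 15-min filament assembly, 30-min compound preincubation, 15-min exchange; Technique: FRET fluorescence dequenching, excitation 485 nm, emission 520 nm; Measure: Fluorescence-based percent inhibition, control- and blank-normalised; Benchmarks: plate control and blank wells.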
Cl transport mod: KCC2 cotransporter modulators, thallium flux, primary screen, cell-based, HEK293 KCC2, FluoZin-2 fluorescence, MLSMR. Solute carrier family 12 member 5 (Homo sapiens), Q9H2X9. KCC2 cells, thallium flux FluoZin-2 fluorescence. B-score of Tl+ flux slope (higher = more flux/activation; lower = inhibition) at 10 µM. 190,000 tested, 2.2% active. AID 1456, 2008;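 active = thallium flux slope and its plate-corrected score both differing from the plate sample mean at a set confidence after two filtering rounds, in either direction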;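 note: slope of fluorescence scaled to starting intensity during 10 to 20 s after thallium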
CHT block: inhibitors of human choline transporter CHT. CHT-expressing cells, membrane potential dye, choline response; stronger effect = lower value. AID 488975, 2010. 310,000 tested, 0.86% active. B-score at 10 µM;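 active = B-score over 3 SD under the library average, and starting fluorescence ratio not unusually high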;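 note: choline stimulus applied at its EC90 after an EC20 pre-addition; B-score computed on integrated fluorescence ratio after choline addition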
Target sequence (Q9GZV3 whole entry, looked up): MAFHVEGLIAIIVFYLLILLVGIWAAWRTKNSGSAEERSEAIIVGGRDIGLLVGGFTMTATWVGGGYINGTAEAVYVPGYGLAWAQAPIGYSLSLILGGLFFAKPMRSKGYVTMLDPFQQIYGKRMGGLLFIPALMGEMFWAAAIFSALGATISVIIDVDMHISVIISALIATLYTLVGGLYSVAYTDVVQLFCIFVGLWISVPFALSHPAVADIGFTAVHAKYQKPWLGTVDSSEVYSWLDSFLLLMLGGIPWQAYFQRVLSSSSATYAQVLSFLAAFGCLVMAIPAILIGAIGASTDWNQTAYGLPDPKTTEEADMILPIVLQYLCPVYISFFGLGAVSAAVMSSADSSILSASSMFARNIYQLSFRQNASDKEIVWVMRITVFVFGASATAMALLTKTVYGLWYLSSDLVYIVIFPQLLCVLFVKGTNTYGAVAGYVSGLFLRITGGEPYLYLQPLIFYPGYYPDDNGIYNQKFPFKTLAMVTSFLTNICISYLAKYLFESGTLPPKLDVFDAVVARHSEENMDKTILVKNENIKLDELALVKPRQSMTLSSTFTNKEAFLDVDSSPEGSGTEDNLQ
CHT allo act: CHT positive allosteric modulators, primary screen, cell-based, membrane potential dye, choline EC20. High affinity choline transporter 1 (Homo sapiens), Q9GZV3. 310,000 tested, 0.49% active. AID 488977, 2010. CHT-expressing cells; stronger effect = higher value; LV-AA mutant CHT in HEK293 cells. B-score at 10 µM;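 active = initial fluorescence not abnormally high and integrated response B-score, plate-corrected, over 3 SD above library mean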
CHT inh conf: CHT inhibitors, confirmation, cell-based, membrane potential dye, duplicate. shares compounds with CHT block. AID 493221, 2011. CHT activity remaining % of control (stronger effect = lower value), % at 10 µM. 2,400 tested, 70% active. CHT-expressing cells, choline membrane potential dye; LV-to-AA substituted CHT, HEK293 cells;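 active = choline transporter activity left, mean of duplicates at 10 µM, below buffer-only control mean minus 3 SD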;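 note: depolarization triggered by choline at its EC90 following an EC20 pre-addition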
HEK293 MPD ctr: membrane potential effects in parental HEK293, counter-screen for CHT inhibitor project, cell-based, membrane potential dye. shares compounds with CHT block. choline response; active = decrease or increase beyond buffer ±3SD. membrane potential ratio readout (active if shifted either direction beyond buffer ±3SD; no single direction) at 10 µM. 2,400 tested, 4% active. AID 493222, 2011;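 note: parental cells lack the transporter so any hit is non-specific; ratio is peak minus trough fluorescence over baseline after EC90 choline challenge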
Each line names hits and unclear results; the compound was inactive in the other large screens (follow-up assays come after a bar, where shown).

CN(Cc1ccccc1)C(=O)CN1CCN(C(c2ccccc2)c2ccccc2)CC1	CHT block -8.3 | CHT inh conf 52% | HEK293 MPD ctr inactive
COc1ccc(C2C3=C(CC(C)(C)CC3=O)Nc3n[nH]c(C)c32)cc1 (stereo unspecified)	CHT block -7.6 | CHT inh conf inactive | HEK293 MPD ctr inactive
C=CCN=c1scc(-c2ccc(F)cc2)n1/N=C/c1ccccn1	none
Cc1cccc(N2CCN(C(=O)CCS(=O)(=O)c3ccc(Br)cc3)CC2C)c1 (stereo unspecified)	none
Cc1[nH]c2ccccc2c1N=Nc1c(C)n(C)n(-c2ccccc2)c1=O	CHT block -13 | CHT inh conf inactive | HEK293 MPD ctr inactive
O=[N+]([O-])c1ccc(N2CCCCC2)nc1	CHT block -5.8 (no result: Rad51 HR inh, Cl transport mod) | CHT inh conf 60% | HEK293 MPD ctr inactive
c1ccc(-c2csc3ncnc(-n4cnc5ccccc54)c23)cc1	none (no result: Rad51 HR inh)
O=C(CSc1nc2ccccc2c(=O)n1Cc1ccccc1)NCc1ccco1	none
CN(C)CCn1c(=O)n(Cc2ccccc2)c(=O)c2c3c(sc21)CCCCC3	none (no result: Rad51 HR inh, Cl transport mod)
O=C(Nc1ccc(Br)cc1Cl)Nn1cnnc1	CHT block -5 | CHT inh conf 65% | HEK293 MPD ctr inactive
CCOC(=O)C1CCCN(C(=O)c2cc(Nc3ccc(OC)cc3)nc3ccccc23)C1 (stereo unspecified)	none
CCC(Oc1ccccc1)C(=O)Nc1ccc(S(=O)(=O)NCC2CCCO2)cc1 (stereo unspecified)	CHT block -8.7 | CHT inh conf 40% | HEK293 MPD ctr inactive
COc1ccc(-c2nc3nc(N)nn3cc2C)cc1F	none (no result: Rad51 HR inh, Cl transport mod)
Cc1ccc[n+](CC(=O)c2ccc(Br)cc2)c1	CHT block -10 (no result: Rad51 HR inh, Cl transport mod) | CHT inh conf 4.2% | HEK293 MPD ctr inactive
COC(=O)Cn1ccc(N(C)C)c(C#N)c1=O	CHT block -15 | CHT inh conf 8.7% | HEK293 MPD ctr inactive
Cn1c(=O)[nH]c2nnc(-c3ccc(Cl)c(Cl)c3)nc2c1=O	CHT block -5 | CHT inh conf 34% | HEK293 MPD ctr inactive
O=C(N/N=C/c1c[nH]c2ccccc12)c1sc2ccccc2c1Cl	none
Cc1nc2c(s1)sc1ccccc12	none
COc1ccc(OC)c(Nc2nc(N)c([N+](=O)[O-])c(NCc3ccccc3)n2)c1	CHT block -5 | CHT inh conf inactive | HEK293 MPD ctr inactive
Cc1ccccc1CC(=O)N1CCCC1	none (no result: Rad51 HR inh, Cl transport mod)
CC1(c2nnc(-c3ccncc3)o2)CC(c2ccc([N+](=O)[O-])cc2)=NO1 (stereo unspecified)	none (no result: CHT block, CHT allo act)
CC1=NN(C(=O)c2ccccc2C)C(O)(c2ccc(Cl)cc2)C1 (stereo unspecified)	none (no result: Rad51 HR inh, Cl transport mod)
Cc1ccc(CSCc2nc3ccccc3[nH]2)cc1	none (no result: CHT block, CHT allo act)
COC(=O)c1c(NC(=O)COC(=O)c2ccc(Cl)cc2[N+](=O)[O-])sc2c1CCCCC2	none
NC1=NC2(CCCCCC2)n2c(nc3ccccc32)N1	CHT block -5.5 | CHT inh conf 15% | HEK293 MPD ctr inactive
CC(Sc1nc2ccccc2s1)C(=O)Nc1nnc(C(C)C)s1 (stereo unspecified)	CHT block -5.3 (no result: Cl transport mod) | CHT inh conf inactive | HEK293 MPD ctr inactive
CC(C)(C)c1nc2cc(Cl)c([N+](=O)[O-])cc2o1	CHT block -14 | CHT inh conf inactive | HEK293 MPD ctr inactive
CCS(=O)(=O)C1=NSC2=NC(=O)/C(=C\c3ccc(OS(=O)(=O)c4ccccc4)c(OC)c3)C(=N)N21	CHT block -5.3 (no result: Rad51 HR inh, Cl transport mod) | CHT inh conf 48% | HEK293 MPD ctr inactive
Nc1ncnc2c1ncn2C1O[C@H](CO)[C@@H](O)[C@@H]1O (stereo partly specified)	none (no result: Rad51 HR inh, Cl transport mod)
CCC(C)c1ccc(S(=O)(=O)N2CCN3CCCC3C2)cc1 (stereo unspecified)	none (no result: Rad51 HR inh, Cl transport mod)
O=C(Nc1ccc2c(c1)OCCO2)c1ccc(S(=O)(=O)N2CCCCC2)cc1	CHT block -6.1 | CHT inh conf inactive | HEK293 MPD ctr inactive
